Assay results taken from ChEMBL document CHEMBL5038582, “Adamantyl Isothiocyanates as Mutant p53 Rescuing Agents and Their Structure-Activity Relationships” (J Med Chem, 2021).
Active and inactive are the calls of the source. The rule behind the calls is not given here.

What was measured:
MDA-MB-468 [1] = experiment: Induction of apoptosis in human MDA-MB-468 cells expressing p53 R273H mutant assessed as increase in level of cleaved PARP1 level at 6 to 12 uM measured after 24 hrs by western blotting analysis; type: functional, cell-based; settings: dose 6-12 µM
Outline: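 Cells treated with DMSO or compound at 6 or 12 µM for 24 h, then lysed in Tris-Cl pH 8.0/NaCl/glycerol/NP-40/EDTA buffer with protease inhibitors. 100 µg lysate resolved on 4-12% SDS-PAGE and blotted to PVDF. Probed with anti-PARP or anti-caspase 3, then HRP secondary and ECL. GAPDH reprobe as control.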

MCF-10A = experiment: Cytotoxicity against human MCF10A cells expressing wild type p53 assessed as inhibition of cell growth at 10 to 50 uM incubated for 24 to 72 hrs by WST-1 assay; type: functional, cell-based; settings: dose 10-50 µM, time 24-72 hrs
[2] = test system: Cellular tumor antigen p53 (Homo sapiens), P04637 [R273H]; experiment: Reactivation of transactivation function to p53 R273H mutant in human MDA-MB-468 cells assessed as increase in MDM2 mRNA expression at 6 uM incubated for 4 hrs by qRT-PCR analysis; type: cell-based; settings: filed as activator
Outline: (§1)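 Cells treated with DMSO or 6 µM test compound for 4 h. RNA extracted, cDNA synthesised, transcript measured by TaqMan qRT-PCR and normalised to GAPDH. Averages from triplicates of repeated experiments, with standard deviation.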

[3] = test system: Cellular tumor antigen p53 (Homo sapiens), P04637 [R273H]; experiment: Reactivation of transactivation function to p53 R273H mutant in human MDA-MB-468 cells assessed as increase in p21 mRNA expression at 6 uM incubated for 4 hrs by qRT-PCR analysis; type: cell-based; settings: filed as activator; outline: as §1
MCF7 [4] = experiment: Antiproliferative activity against human MCF7 cells expressing WT p53 assessed as inhibition of cell growth at 10 to 50 uM incubated for 24 to 72 hrs by WST-1 assay; type: functional, cell-based; settings: dose 10-50 µM, time 24-72 hrs
Outline: (§2)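 WST-1 proliferation assay. Compound diluted in DMSO so that 10 μl of stock in 1 ml of cells (40,000 cells/ml) gives the test concentration at 1% DMSO. Cells plated at 4,000/well in duplicate and incubated at 37 °C for 24 h or 72 h. Result given as % of the 1% DMSO control.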

MDA-MB-231 [5] = experiment: Downregulation of p53 R280K mutant expression in human MDA-MB-231 cells at 6 to 12 uM measured after 24 hrs by immunoblot analysis; settings: dose 6-12 µM
MDA-MB-231 [6] = experiment: Induction of apoptosis in human MDA-MB-231 cells expressing p53 R280K mutant assessed increase in number of Annexin-V stained cells at 6 to 12 uM incubated for 24 hrs by AnnexinV-FITC and PI staining based flow cytometry; type: functional, cell-based; settings: dose 6-12 µM
Outline: (§3)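 24 h treatment, DMSO control. Cells scraped, washed in PBS, then given fluorochrome-conjugated Annexin V for 15 min at RT in the dark, followed by PI (0.1 µg/ml) in binding buffer. Read by flow cytometry on LSRFortessa. Annexin V-positive cells expressed relative to the DMSO control.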

MDA-MB-468 [7] = experiment: Downregulation of p53 R273H mutant expression in human MDA-MB-468 cells at 6 to 12 uM measured after 24 hrs by immunoblot analysis; type: functional, cell-based; settings: dose 6-12 µM
Outline: (§4)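 24 h exposure to 6 or 12 μM, DMSO control. Lysis in Tris pH 8.0/NaCl/glycerol/NP-40/EDTA buffer with protease inhibitors. 20 µg (MDA-MB-231, MDA-MB-468) or 50 µg (MCF-7) of lysate run on 4-12% SDS-PAGE. Blot probed with p53 DO-1, GAPDH used for reprobe/loading. Triplicate experiments.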

[8] = test system: Cellular tumor antigen p53 (Homo sapiens), P04637 [R273H]; experiment: Reactivation of transactivation function to p53 R273H mutant in human MDA-MB-468 cells assessed as ATM activation by measuring increase in phosphorylation of ATM at serine 1981 residue at 6 uM measured after 24 hrs by immunoblot analysis; type: cell-based; settings: filed as activator
Outline: (§5)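 DMSO or 6 µM for 24 h. 250 µg of lysate run on 4-12% SDS-PAGE, blot probed with anti-pATM Ser1981 (1:500), then anti-mouse HRP secondary with ECL detection. GAPDH reprobe as control. Triplicate experiments.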

MDA-MB-436 = experiment: Antiproliferative activity against human p53-null MDA-MB-436 cells assessed as inhibition of cell growth at 10 to 50 uM measured after 24 to 72 hrs by WST-1 assay; type: functional, cell-based; settings: dose 10-50 µM, time 24-72 hrs; outline: as §2
MDA-MB-468 [9] = experiment: Cell cycle arrest in human MDA-MB-468 cells expressing p53 R273H mutant assessed as accumulation of cells at G1 phase at 6 uM measured after 24 hrs by PI staining based flow cytometry (reference value: 30.6%); type: functional
MDA-MB-468 [10] = experiment: Antiproliferative activity against human MDA-MB-468 cells transfected with non-specific siRNA assessed as inhibition of cell growth at 5 to 25 uM measured after 24 hrs by WST-1 assay; type: functional, cell-based; settings: dose 5-25 µM
Outline: (§6)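 MDA-MB-468 cells plated at 50-60% confluence 24 h before transfection. p53 SMARTpool or non-specific siRNA (0.430 nmol) given with Lipofectamine 2000 in Opti-MEM for 5 h, repeated after 24 h. Drug or DMSO added 72 h after the first transfection. Proliferation read by WST-1, % of DMSO control.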

MDA-MB-468 [11] = experiment: Antiproliferative activity against human MDA-MB-468 cells transfected with p53 siRNA assessed as inhibition of cell growth at 5 to 25 uM measured after 24 hrs by WST-1 assay; type: functional, cell-based; settings: dose 5-25 µM; outline: as §6
MDA-MB-231 [12] = experiment: Cell cycle arrest in human MDA-MB-231 cells expressing p53 R280K mutant assessed as accumulation of cells at G1 phase at 6 uM measured after 24 hrs by PI staining based flow cytometry (reference value: 42.9%)
MCF7 [13] = experiment: Cell cycle arrest in human MCF7 cells expressing wild type p53 assessed as accumulation of cells at G2/M phase at 6 uM measured after 24 hrs by PI staining based flow cytometry (reference value: 21.3%); type: functional
[14] = test system: Cellular tumor antigen p53 (Homo sapiens), P04637 [R280K]; experiment: Reactivation of transactivation function to p53 R280K mutant in human MDA-MB-231 cells assessed as ATM activation by measuring increase in phosphorylation of ATM at serine 1981 residue at 6 uM measured after 24 hrs by immunoblot analysis; type: cell-based; settings: filed as activator; outline: as §5
MDA-MB-468 [15] = experiment: Induction of apoptosis in human MDA-MB-468 cells expressing p53 R273H mutant assessed fold increase in number of Annexin-V stained cells at 6 to 12 uM incubated for 24 hrs by AnnexinV-FITC and PI staining based flow cytometry relative to control; type: functional; settings: dose 6-12 µM; outline: as §3
MCF7 [16] = experiment: Downregulation of p53 expression in human MCF7 cells at 6 to 12 uM measured after 24 hrs by immunoblot analysis; type: functional, cell-based; settings: dose 6-12 µM; outline: as §4
MDA-MB-231 [17] = experiment: Antiproliferative activity against human MDA-MB-231cells expressing p53 R280K mutant assessed as inhibition of cell growth at 10 to 50 uM incubated for 24 hrs by WST-1 assay; type: functional, cell-based; settings: dose 10-50 µM; outline: as §2

SMILES | Activity (MDA-MB-468 [1]) | Activity (MCF-10A) | Activity [2] | Activity [3] | Activity (MCF7 [4]) | p53 R280K downregulation (active/not active) (MDA-MB-231 [5]) | Activity (MDA-MB-231 [6]) | inhibition (MDA-MB-468 [7]) | Activity [8] | Activity (MDA-MB-436) | Activity (MDA-MB-468 [9]) [%] | Activity (MDA-MB-468 [10]) | Activity (MDA-MB-468 [11]) | Activity (MDA-MB-231 [12]) [%] | Activity (MCF7 [13]) [%] | Activity [14] | fold change (FC) (MDA-MB-468 [15]) | inhibition (MCF7 [16]) | Activity (MDA-MB-231 [17])
[Se]=C=NCCC12CC3CC(CC(C3)C1)C2 | Active | inactive | Active | Active | Active | Active | Active | Active | – | – | – | – | – | – | – | – | – | – | –
S=C=NCCCC12CC3CC(CC(C3)C1)C2 | Active | inactive | Active | Active | Active | Active | – | Active | Active | inactive | 53.2 | Active | inactive | 48.2 | 24.3 | Active | 2 | inactive | Dose-Dependent Effect
